# Laboratory results taken from ChEMBL document CHEMBL4330095, “Development of an anti-hepatitis B virus (HBV) agent through the structure-activity relationship of the interferon-like small compound CDM-3008” (Bioorg Med Chem, 2019).
# Activity calls are given as the source filed them. The rule behind the calls is not given here.
# How the values were obtained:
# [1] = Cytotoxicity against human […] cells harboring R6FLR-N replicons after 3 days by XTT assay; format: cell-based; design: concentration or dose not given beside the values; settings: 72 h
# Method in brief: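 Replicon cells seeded at 3 × 10⁴ cells/well and exposed to compound for 3 days; viability by XTT. Values given as percent at 30 μM against DMSO control, mean of n = 2.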
# [2] = Solubility of the compound by HPLC-UV analysis; format: physicochemical
# Method in brief: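 Dissolved compound solution injected into HPLC and peak area read by UV at 254 nm; concentration derived from a previously determined calibration curve.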
# [3] = tested on: HBV genotype C; test: (§1) Antiviral activity against HBV genotype C infected in primary human hepatocytes PXB cells assessed as inhibition of viral DNA level after 14 days by qPCR analysis; format: functional, cell-based
# Method in brief: (§2)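 PXB cells (primary human hepatocytes from humanized-liver chimeric mice) in dHCGM, 37 °C, 5% CO2; infected with HBV C_AT at 3 genome equivalents/cell while treated with 0.01–10 μM compound; after 1 day, compound-containing medium exchanged every 3 or 4 days for 14 days. Cellular DNA purified and quantified, HBV DNA by qPCR; mean ± SE, n = 3.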
# [4] = tested on: Hepatitis C virus; test: Antiviral activity against HCV infected in human R6FLR-N replicon cells assessed as reduction in viral replication at 30 uM after 3 days by luciferase reporter gene assay; format: functional, Hepacivirus hominis; design: scale not given: the % may be the effect or the level left
# Method in brief: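 R6FLR-N replicon cells, 3 × 10⁴ cells/well, grown in DMEM with 10% FBS and 500 μg/ml G418; compound added after 1 day, then 3 days of incubation. Luciferase read by Steady-Glo; percent inhibition at 30 μM expressed against DMSO control, mean of n = 2.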
# [5] = tested on: HBV genotype C; test: Antiviral activity against HBV genotype C infected in primary human hepatocytes PXB cells assessed as inhibition of viral DNA level at 0.32 to 32 uM incubated for 7 days by qPCR analysis; format: functional, cell-based
# Method in brief: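 PXB cells in dHCGM infected with HBV C_AT, 3 genome equivalents/cell; medium exchanged every 3 or 4 days. After 28 days of infection, cells treated with the indicated concentrations for 7 days, pegylated IFNα2a run alongside. Cellular DNA purified and quantified, then HBV DNA measured by qPCR; mean ± SE, n = 3.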
# [6] = organism: Homo sapiens; test: Induction of IFN-stimulated gene expression response in human JHH7 cells assessed as upregulation of OAS1 mRNA expression at 3 to 30 uM after 3 days by qPCR analysis; format: functional, cell-based
# Method in brief: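 JHH-7 hepatoma cells in DMEM with 10% FBS, 37 °C, 5% CO2, exposed to 3 and 30 μM compound for 3 days. Total RNA purified and its concentration measured by UV spectrophotometry before OAS-1 mRNA measurement; mean ± SE, n = 3.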
# [7] = Half life in mouse liver microsomes at 29 umol/L preincubated for 5 mins followed by NADPH addition measured after 120 mins by HPLC analysis; format: ADME, Microsome
# Method in brief: (§3)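 Compound (29 μmol/L, as added) combined with mouse or human liver microsomes (20 mg/mL stock), preincubated 5 min at 37 °C, then NADPH regenerating system added and incubated 0, 30, 60 or 120 min at 37 °C. Aliquots quenched in ice-cold MeOH, internal standard added, centrifuged; remaining compound quantified by HPLC against a calibration curve.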
# [8] = Half life in human liver microsomes at 29 umol/L preincubated for 5 mins followed by NADPH addition measured after 120 mins by HPLC analysis; format: ADME, Microsome; method in brief: as §3
# [9] = as §1; format: functional, cell-based; settings: Hepatitis B virus, 336 h; method in brief: as §2
# [10] = tested on: Hepatocyte; test: Cytotoxicity against human primary hepatocytes PXB cells assessed as decrease in cell viability by RealTime-Glo MT assay; format: cell-based
# Method in brief: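 Viability read by RealTime-Glo MT in HBV C_AT-infected PXB cells (3 genome equivalents/cell) given 0.01–10 μM compound from infection onward, with compound-containing medium exchanged every 3 or 4 days over 14 days; mean ± SE, n = 3.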
Structure (SMILES),Activity [1] [%],solubility [2] [µg/mL],Activity [3],Activity [4],Activity [5],Activity [6],half-life at 29 µM [7] [min],half-life at 29 µM [8] [min],IC50 [9] [µM],Activity [10]
Cl.NCCOc1cc(C(F)(F)F)c2ccc3nc(C(=O)Nc4ccncc4)cn3c2n1,51.8,> 30000,inactive,78.2%,–,–,–,–,–,–
FC(F)(F)c1cc(C(F)(F)F)c2ccc3nc(-c4nnco4)cn3c2n1,3.1,920,–,90.1 - 92.1%,Active,Active,58.2,34.1,–,–
CCCc1nnc(-c2cn3c(ccc4c(C(F)(F)F)cc(C(F)(F)F)nc43)n2)o1,8.5,–,–,15.3%,–,–,–,–,–,–
O=C(Nc1ccccn1)c1cn2c(ccc3c(C(F)(F)F)cc(C(F)(F)F)nc32)n1,1.6,< 100,–,2.6%,–,–,–,–,–,–
Cl.O=C(NC1CCNCC1)c1cn2c(ccc3c(C(F)(F)F)cc(C(F)(F)F)nc32)n1,58.6,> 30000,–,90.7%,–,inactive,> 120,> 120,8.4,Non-Toxic
O=C(c1cn2c(ccc3c(C(F)(F)F)cc(C(F)(F)F)nc32)n1)N1CCNCC1,–,–,Active,–,–,–,–,–,–,–
OCc1nnc(-c2cn3c(ccc4c(C(F)(F)F)cc(C(F)(F)F)nc43)n2)o1,-7.4,–,–,12%,–,–,–,–,–,–
O=C(Nc1cccnc1)c1cn2c(ccc3c(C(F)(F)F)cc(C(F)(F)F)nc32)n1,6.9,< 100,–,63.6%,–,–,–,–,–,–
Cc1nnc(-c2cn3c(ccc4c(C(F)(F)F)cc(C(F)(F)F)nc43)n2)o1,4.3,–,–,89.8%,–,–,–,–,–,–
Cl.NCCOc1cc(C(F)(F)F)c2ccc3nc(-c4nnco4)cn3c2n1,5.7,19800,–,28.1%,–,Active,–,–,10,Non-Toxic
COCc1nnc(-c2cn3c(ccc4c(C(F)(F)F)cc(C(F)(F)F)nc43)n2)o1,-2.5,–,–,4.8%,–,–,–,–,–,–
O=C(Nc1ccncc1)c1cn2c(ccc3c(C(F)(F)F)cc(C(F)(F)F)nc32)n1,4.2,< 100,–,40.1%,–,–,–,–,–,–
